From ChEMBL document CHEMBL1145203, “Synthesis of new benzoxazinone derivatives as neuropeptide Y5 antagonists for the treatment of obesity” (J Med Chem, 2005) come the findings set out here.

For assay [1], the target named is T1, Neuropeptide Y receptor type 5 (Rattus norvegicus) (UniProt Q63634).
T1 sequence (whole entry): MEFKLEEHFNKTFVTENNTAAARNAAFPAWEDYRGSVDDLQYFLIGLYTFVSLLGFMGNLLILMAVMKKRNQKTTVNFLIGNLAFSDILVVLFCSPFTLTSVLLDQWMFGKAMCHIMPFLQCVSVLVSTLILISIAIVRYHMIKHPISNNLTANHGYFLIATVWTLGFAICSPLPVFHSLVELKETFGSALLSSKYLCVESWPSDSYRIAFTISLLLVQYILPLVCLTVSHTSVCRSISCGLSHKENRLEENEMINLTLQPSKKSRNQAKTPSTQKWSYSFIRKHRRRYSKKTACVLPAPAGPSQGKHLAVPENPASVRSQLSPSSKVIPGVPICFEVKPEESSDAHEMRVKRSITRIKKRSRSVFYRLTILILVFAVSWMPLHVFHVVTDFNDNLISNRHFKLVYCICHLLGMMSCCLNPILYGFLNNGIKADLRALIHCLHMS
Briefly: Inhibition of PYY effect on forskolin-stimulated cyclic AMP formation in C6 cells expressing rat NPY Y5 receptor. It is filed as functional, cell-based. More on the design: concentration or dose not given beside the values. Conditions: concentration not given here. The gist of the method:
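C6 cells stably expressing rat NPY Y5, grown to 80% confluency in serum-free DMEM with L-glutamine, penicillin and streptomycin. Cells trypsinised 2 h before assay, about 50 000 cells/well. Compounds added with or without PYY; forskolin-stimulated cAMP measured after 30 min by FlashPlate with [125I]succinyl cAMP tracer. Expressed as % cAMP formation versus forskolin controls without PYY; three experiments in duplicate.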

The target in assay [2] is T2, Neuropeptide Y receptor type 5 (Rattus norvegicus, UniProt Q63634).
T2 sequence (Q63634 whole entry): T1 sequence (whole entry)
Briefly: Inhibition of [125I]PYY binding to the rat NPY Y5 receptor in C6 cells. In kind it is cell-based. The method in brief:
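Radioligand [125I]-PYY 100 pM, incubated 2 h at 25 °C. Stopped with ice-cold buffer, filtered and washed, bound radioactivity counted. Nonspecific binding defined with 1 µM pNPY; triplicate.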

Each structure is given as a SMILES string.

As usually defined, the inhibition is the percentage by which the read-out fell short of the control. As usually defined, the IC50 is the midpoint of a concentration-inhibition curve. With `CC(=O)c1ccc(NC(=O)CN2CCC(N3C(=O)OCc4cc(Cl)ccc43)CC2)cc1`, in assay [1], the inhibition is 99.9%. Besides, in assay [2], the half-inhibitory concentration (IC50) is 21 nM.
On to `O=C(CN1CCC(N2C(=O)OCc3ccccc32)CC1)Nc1ccc2c(c1)-c1ccccc1C2=O`, for which, in assay [1], the inhibition was 100%. In assay [2], the IC50 is 23.3 nM.
Molecule `CCn1c2ccccc2c2cc(NC(=O)CN3CCC(N4C(=O)OCc5cccc(OC)c54)CC3)ccc21` came in with an inhibition in assay [1] of 19.2%. The 50% inhibitory concentration (IC50) in assay [2] worked out at 765 nM.
`Cc1cccc2c1N(C1CCN(CC(=O)Nc3ccccc3)CC1)C(=O)OC2`: the 50% inhibitory concentration (IC50) in assay [2] was above 1000 nM.
On to `CCn1c2ccccc2c2cc(NC(=O)CN3CCC(N4C(=O)OCc5cc(Cl)ccc54)CC3)ccc21`, for which the inhibition in assay [1] was 99.3%. This molecule registered a half-inhibitory concentration (IC50) in assay [2] of 100 nM.
`O=C(CN1CCC(N2C(=O)OCc3ccccc32)CC1)Nc1ccc2c(c1)C(=O)c1ccccc1-2` came in with an IC50 in assay [2] above 1000 nM.
The molecule `O=C(CN1CCC(N2C(=O)OCc3cc(Cl)ccc32)CC1)Nc1ccc(C(=O)c2ccccc2)cc1` showed an inhibition in assay [1] of 97.4%. The molecule also had a 50% inhibitory concentration (IC50) in assay [2] of 11.2 nM.
In assay [1], `CCn1c2ccccc2c2cc(NC(=O)CN3CCC(N4C(=O)OCc5c(Cl)cccc54)CC3)ccc21` yielded an inhibition of 83.4%.
`O=C(CN1CCC(N2C(=O)OCc3cc(Cl)ccc32)CC1)Nc1ccc2c(c1)-c1ccccc1C2=O` returned an inhibition in assay [1] of 100%. In assay [2], the IC50 came out at 25 nM.
Molecule `O=C(CN1CCC(N2C(=O)OCc3cc(Cl)ccc32)CC1)Nc1ccc2c(c1)C(=O)c1ccccc1-2` yielded an inhibition in assay [1] of 94%. The molecule also had an IC50 in assay [2] of 69 nM.
The molecule `Cc1ccc2c(c1)COC(=O)N2C1CCN(CC(=O)Nc2ccc3c(c2)C(=O)c2ccccc2-3)CC1` returned an inhibition in assay [1] of 93.9%. This molecule gave a half-maximal inhibitory concentration (IC50) in assay [2] of 86.7 nM.
Taken in the same sequence, the figures for `Cc1ccc2c(c1)COC(=O)N2C1CCN(CC(=O)Nc2ccc(Oc3ccccc3)cc2)CC1` were 94.5% and 104 nM.
`N#Cc1ccc(NC(=O)CN2CCC(N3C(=O)OCc4ccccc43)CC2)cc1` yielded an inhibition in assay [1] of 88.7%. This molecule displayed a half-inhibitory concentration (IC50) in assay [2] of 132 nM.
On the same counts, the results for `CCn1c2ccccc2c2cc(NC(=O)CN3CCC(N4C(=O)OCc5cccc(C)c54)CC3)ccc21` are 96.9% and 50 nM.
As to `O=C(CN1CCC(N2C(=O)OCc3ccccc32)CC1)Nc1ccc2c(c1)-c1ccccc1C2O` (stereo not given), the inhibition in assay [1] came to 96.1%. In assay [2], this molecule showed a half-inhibitory concentration (IC50) of 8.7 nM.
`O=C(CN1CCC(N2C(=O)OCc3ccccc32)CC1)Nc1ccc(Cl)cc1` gave an IC50 in assay [2] of 300 nM.
`O=C(CN1CCC(N2C(=O)OCc3ccccc32)CC1)Nc1ccc(Oc2ccccc2)cc1` displayed an inhibition in assay [1] of 100%. In assay [2], this molecule registered an IC50 of 20 nM.
In assay [2], `Cc1cccc2c1N(C1CCN(CC(=O)Nc3ccc(Cl)cc3)CC1)C(=O)OC2` returned a 50% inhibitory concentration (IC50) above 1000 nM.
With `O=C(CN1CCC(N2C(=O)OCc3cc(Cl)ccc32)CC1)Nc1ccc2ncccc2c1`, the inhibition in assay [1] came out at 71.9%. Also, in assay [2], the half-inhibitory concentration (IC50) was 148 nM.
Consider `Cc1cccc2c1N(C1CCN(CC(=O)Nc3ccc4c(c3)-c3ccccc3C4O)CC1)C(=O)OC2` (stereo not given), for which the inhibition in assay [1] worked out at 100%. Also, the IC50 in assay [2] is 30 nM.
With `O=C(CN1CCC(N2C(=O)OCc3ccccc32)CC1)Nc1ccccc1`, in assay [2], the half-maximal inhibitory concentration (IC50) is above 1000 nM.
For `O=C(CN1CCC(N2C(=O)OCc3cc(Cl)ccc32)CC1)Nc1ccc(C2CCCCC2)cc1`, the inhibition in assay [1] came to 98.4%. Besides, the IC50 in assay [2] worked out at 112 nM.
Consider `O=C(CN1CCC(N2C(=O)OCc3cc(Cl)ccc32)CC1)Nc1ccccc1C(=O)c1ccccc1`, for which, in assay [2], the IC50 was above 1000 nM.
In turn, `COC(=O)c1ccccc1NC(=O)CN1CCC(N2C(=O)OCc3cc(Cl)ccc32)CC1` gave an IC50 in assay [2] above 1000 nM.
As for `CC(=O)c1ccc(NC(=O)CN2CCC(N3C(=O)OCc4cc(C)ccc43)CC2)cc1`, the inhibition in assay [1] amounted to 89.4%. Moreover, the IC50 in assay [2] is 26 nM.
For the molecule `CC(=O)c1ccc(NC(=O)CN2CCC(N3C(=O)OCc4ccccc43)CC2)cc1`, the inhibition in assay [1] was determined as 95.4%. In assay [2], this molecule showed an IC50 of 17.3 nM.
On the same counts, the results for `O=C(CN1CCC(N2C(=O)OCc3cc(Cl)ccc32)CC1)Nc1ccc2c(c1)-c1ccccc1C2O` (stereo not given) are 100% and 8 nM.
`COC(=O)c1ccccc1NC(=O)CN1CCC(N2C(=O)OCc3ccccc32)CC1` returned an IC50 in assay [2] above 1000 nM.
`O=C(CN1CCC(N2C(=O)OCc3ccccc32)CC1)Nc1ccccc1C(=O)c1ccccc1` returned a 50% inhibitory concentration (IC50) in assay [2] above 1000 nM.
Take `N#Cc1ccc(NC(=O)CN2CCC(N3C(=O)OCc4cc(Cl)ccc43)CC2)cc1`: the inhibition in assay [1] turned out to be 91.5%. In assay [2], this molecule had a 50% inhibitory concentration (IC50) of 199 nM.
Turning to `Cc1cccc2c1N(C1CCN(CC(=O)Nc3ccccc3C(=O)c3ccccc3)CC1)C(=O)OC2`, the half-maximal inhibitory concentration (IC50) in assay [2] was above 1000 nM.
In the case of `Cc1cccc2c1N(C1CCN(CC(=O)Nc3ccc4c(c3)-c3ccccc3C4=O)CC1)C(=O)OC2`, the inhibition in assay [1] came to 93.8%. In assay [2], this molecule showed a half-inhibitory concentration (IC50) of 50 nM.
`Cc1cccc2c1N(C1CCN(CC(=O)Nc3ccc(C(=O)c4ccccc4)cc3)CC1)C(=O)OC2` registered an inhibition in assay [1] of 100%. For the same molecule, the IC50 in assay [2] is 39.6 nM.
On to `COC(=O)c1ccccc1NC(=O)CN1CCC(N2C(=O)OCc3cc(C)ccc32)CC1`, for which, in assay [2], the IC50 was above 1000 nM.
Molecule `Cn1c2ccccc2c2cc(NC(=O)CN3CCC(N4C(=O)OCc5ccccc54)CC3)ccc21` returned an inhibition in assay [1] of 88.7%. Further, the IC50 in assay [2] is 9.6 nM.
In turn, `O=C(CN1CCC(N2C(=O)OCc3cc(F)ccc32)CC1)Nc1ccc2ncccc2c1` had an inhibition in assay [1] of 93.3%.
The molecule `O=C(CN1CCC(N2C(=O)OCc3ccccc32)CC1)Nc1cccc2c1-c1ccccc1C2=O` registered a half-maximal inhibitory concentration (IC50) in assay [2] of 138 nM.
With `COC(=O)c1ccccc1NC(=O)CN1CCC(N2C(=O)OCc3cccc(C)c32)CC1`, the half-maximal inhibitory concentration (IC50) in assay [2] is above 1000 nM.
Molecule `COc1cccc2c1N(C1CCN(CC(=O)Nc3ccc4oc5ccccc5c4c3)CC1)C(=O)OC2` had an inhibition in assay [1] of 23.6%. This molecule yielded an IC50 in assay [2] of 55.7 nM.
Taken in the same sequence, the figures for `O=C(CN1CCC(N2C(=O)OCc3cc(Cl)ccc32)CC1)Nc1ccc(Oc2ccccc2)cc1` were 99.2% and 60.7 nM.
